Measured values taken from ChEMBL document CHEMBL3856218, “Polycyclic Polyprenylated Acylphloroglucinol Congeners from Hypericum scabrum” (J Nat Prod, 2016).
pIC50: −log10 of the molar value.

How the values were obtained:
[1] = Neuroprotective activity against glutamate-induced toxicity in human SK-N-SH cells assessed as cell viability at 10 uM after 24 hrs by MTT assay (reference value: 61.9 +/- 0.9%); assay type: functional; details: read-out: Activity
[2] = Cytotoxicity against human Bel7402 cells at 10^-5 M by MTT assay relative to control; assay type: functional; details: Bel-7402
[3] = Cytotoxicity against human HCT8 cells at 10^-5 M by MTT assay relative to control; assay type: functional; details: HCT-8
[4] = Cytotoxicity against human A549 cells at 10^-5 M by MTT assay relative to control; assay type: functional
[5] = Hepatoprotective activity in human HepG2 cells assessed as inhibition of paracetamol-induced cell damage at 10 uM preincubated for 1 hr followed by paracetamol addition measured after 24 hrs by MTT assay relative to control; assay type: functional
How it was run: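 HepG2 cells damaged with paracetamol, test agents at 10 μM, with bicyclol (10 μM) as the positive control. Viability was read by MTT colorimetric assay and expressed as % of normal, and inhibition as % of paracetamol control. Values are mean ± SD, n = 3 (normal and control wells n = 6).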

[6] = biological target: Sodium-dependent noradrenaline transporter (Homo sapiens, UniProt P23975); assay: Inhibition of norepinephrine transporter (unknown origin) assessed as suppression of synaptosomal uptake of norepinephrine
[7] = biological target: Sodium-dependent serotonin transporter (Homo sapiens, UniProt P31645); assay: Inhibition of serotonin transporter (unknown origin) assessed as suppression of synaptosomal uptake of serotonin
[8] = biological target: Sodium-dependent dopamine transporter (Homo sapiens, UniProt Q01959); assay: Inhibition of dopamine transporter (unknown origin) assessed as suppression of synaptosomal uptake of dopamine
[9] = Inhibition of GABA transporter (unknown origin) assessed as suppression of synaptosomal uptake of GABA; parameters: species or system Homo sapiens
[10] = Inhibition of glutamate transporter (unknown origin) assessed as suppression of synaptosomal uptake of L-glutamate; parameters: species or system Homo sapiens

Sodium-dependent dopamine transporter, sequence (Q01959 whole entry): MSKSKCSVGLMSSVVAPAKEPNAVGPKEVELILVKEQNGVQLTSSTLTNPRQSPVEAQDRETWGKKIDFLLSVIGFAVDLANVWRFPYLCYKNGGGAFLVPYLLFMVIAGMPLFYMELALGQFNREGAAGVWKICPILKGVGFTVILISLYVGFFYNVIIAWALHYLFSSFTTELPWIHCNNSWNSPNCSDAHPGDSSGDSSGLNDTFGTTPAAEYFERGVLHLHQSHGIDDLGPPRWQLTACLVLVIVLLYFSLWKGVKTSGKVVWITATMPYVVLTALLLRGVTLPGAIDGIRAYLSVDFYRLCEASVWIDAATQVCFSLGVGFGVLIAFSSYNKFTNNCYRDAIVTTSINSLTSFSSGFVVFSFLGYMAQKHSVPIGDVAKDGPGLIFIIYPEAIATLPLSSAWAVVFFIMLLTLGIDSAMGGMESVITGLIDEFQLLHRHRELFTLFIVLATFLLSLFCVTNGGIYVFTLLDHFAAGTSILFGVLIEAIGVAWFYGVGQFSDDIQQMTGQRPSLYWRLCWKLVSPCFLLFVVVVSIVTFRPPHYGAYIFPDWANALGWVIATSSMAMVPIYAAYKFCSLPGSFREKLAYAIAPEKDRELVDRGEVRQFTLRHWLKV
Sodium-dependent noradrenaline transporter, sequence (P23975 whole entry): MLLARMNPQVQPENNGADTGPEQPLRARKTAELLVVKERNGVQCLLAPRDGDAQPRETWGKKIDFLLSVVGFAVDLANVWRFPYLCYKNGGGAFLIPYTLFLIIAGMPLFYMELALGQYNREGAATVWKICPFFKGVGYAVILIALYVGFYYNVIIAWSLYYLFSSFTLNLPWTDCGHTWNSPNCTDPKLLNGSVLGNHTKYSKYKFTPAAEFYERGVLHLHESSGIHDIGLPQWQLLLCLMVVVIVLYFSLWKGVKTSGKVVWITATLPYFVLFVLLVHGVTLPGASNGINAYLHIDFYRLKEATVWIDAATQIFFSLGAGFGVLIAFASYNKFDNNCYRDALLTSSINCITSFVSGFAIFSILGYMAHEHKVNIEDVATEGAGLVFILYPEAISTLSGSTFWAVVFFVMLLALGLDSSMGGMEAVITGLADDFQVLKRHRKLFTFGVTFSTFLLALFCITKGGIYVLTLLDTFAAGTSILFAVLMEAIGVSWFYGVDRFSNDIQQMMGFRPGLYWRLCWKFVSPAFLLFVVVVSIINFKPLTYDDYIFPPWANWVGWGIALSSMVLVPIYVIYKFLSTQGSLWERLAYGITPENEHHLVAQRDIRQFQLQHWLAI
Sodium-dependent serotonin transporter, sequence (P31645 whole entry): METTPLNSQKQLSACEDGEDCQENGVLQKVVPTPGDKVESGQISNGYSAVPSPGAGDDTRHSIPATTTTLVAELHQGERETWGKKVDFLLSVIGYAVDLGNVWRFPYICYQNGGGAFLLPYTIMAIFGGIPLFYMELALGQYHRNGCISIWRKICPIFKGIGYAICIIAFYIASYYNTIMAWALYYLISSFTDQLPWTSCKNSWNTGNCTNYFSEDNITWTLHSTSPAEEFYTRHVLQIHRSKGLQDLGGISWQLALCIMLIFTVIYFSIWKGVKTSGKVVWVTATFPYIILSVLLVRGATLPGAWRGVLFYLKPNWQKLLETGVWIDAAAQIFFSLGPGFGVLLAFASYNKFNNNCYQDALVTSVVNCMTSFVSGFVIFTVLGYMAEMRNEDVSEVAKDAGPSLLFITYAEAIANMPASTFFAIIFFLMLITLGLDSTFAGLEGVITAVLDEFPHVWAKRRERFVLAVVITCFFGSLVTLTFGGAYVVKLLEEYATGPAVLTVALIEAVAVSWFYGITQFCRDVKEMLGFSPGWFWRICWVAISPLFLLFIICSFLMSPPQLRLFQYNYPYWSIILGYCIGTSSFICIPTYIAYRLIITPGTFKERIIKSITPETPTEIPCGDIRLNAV

CC(C)=CC[C@H]1C[C@@]2(C)C(=O)[C@](C(=O)C(C)C)(C(=O)C3=C2O[C@H](C(C)(C)O)C3)[C@]1(C)CCCC(C)C
viability at 10 µM [1]: 71.6%

CC[C@H](C)C(=O)C12C(=O)[C@]3(CC=C(C)C)O[C@@]1(O)C(C)(C[C@H](CC=C(C)C)[C@@]2(C)CCC=C(C)C)C3=O (some centres not stated)
inhibition at 10 µM [2]: -3.16% | inhibition at 10 µM [3]: -25.9% | inhibition at 10 µM [4]: 19% | viability at 10 µM [1]: 72.1% | inhibition at 10 µM [5]: 36.7%

Oc1ccc(/C=C/c2cc(O)cc(O)c2)cc1 [RESVERATROL]
viability at 10 µM [1]: 72.6%

CC(C)=CCC[C@]1(C)C[C@H](CC=C(C)C)[C@](C)(O)C(=O)[C@H]1C(=O)C(C)C
inhibition at 10 µM [2]: 14.7% | inhibition at 10 µM [3]: -25.7% | inhibition at 10 µM [4]: 17.2%

CCC(C)C(=O)[C@]12C(=O)[C@](CC=C(C)C)(C[C@H](CC=C(C)C)[C@@]1(C)CCC=C(C)C)C(=O)C(CC=C(C)C)=C2O (some centres not stated) [ADHYPERFORIN]
pIC50 [6]: 5.70 | pIC50 [7]: 5.70 | pIC50 [8]: 5.70

CC(C)=CC[C@H]1C[C@]2(C)C(=O)C3=C(O[C@H](C(C)(C)O)C3)[C@@](C(=O)C(C)C)(C2=O)[C@]1(C)CCCC(C)C
viability at 10 µM [1]: 75.4%

CC(C)=CC[C@H]1C[C@]2(CC=C(C)C)C(=O)C(C(=O)c3ccccc3)=C3O[C@H](C(C)(C)O)C[C@]3(C2=O)C1(C)C
inhibition at 10 µM [2]: 1.05% | inhibition at 10 µM [3]: 3.04% | inhibition at 10 µM [4]: 10.7% | viability at 10 µM [1]: 73.5%

CC[C@H](C)C(=O)[C@@H]1C(=O)[C@@](C)(O)[C@@H](CC=C(C)C)C[C@@]1(C)CCC=C(C)C
inhibition at 10 µM [2]: 3.31% | inhibition at 10 µM [3]: -24.4% | inhibition at 10 µM [4]: -13.6% | inhibition at 10 µM [5]: 30.5%

CC[C@@H](C)C(=O)[C@]12C(=O)[C@]3(C)C[C@H](CC=C(C)C)[C@@]1(C)CC[C@H](C(C)(C)O)OC2=C(CC=C(C)C)C3=O
inhibition at 10 µM [2]: 8.64% | inhibition at 10 µM [3]: -41.2% | inhibition at 10 µM [4]: 8.65% | viability at 10 µM [1]: 70.8% | inhibition at 10 µM [5]: 24.9%

CC(C)=CCC[C@]1(C)[C@@H](CC=C(C)C)C[C@]2(CC=C(C)C)C(=O)C(CC=C(C)C)=C(O)[C@@]1(C(=O)C(C)C)C2=O
pIC50 [6]: 5.70 | pIC50 [9]: 5.70 | pIC50 [8]: 5.70 | pIC50 [10]: 5.70

CC(C)=CCC1=C2O[C@@H](C(C)(C)OO)C[C@@]23C[C@H](CC=C(C)C)C(C)(C)[C@@](C(=O)c2ccccc2)(C1=O)C3=O
inhibition at 10 µM [2]: 18.4% | inhibition at 10 µM [3]: -32.2% | inhibition at 10 µM [4]: 14.6%

CC(C)=CC[C@@]12C[C@H]3[C@@H](C=C(C)C)[C@@](C(=O)c4ccccc4)(C1=O)C(=O)[C@@](CC=C(C)C)(C2=O)C3(C)C [HYPERIBONE K]
viability at 10 µM [1]: 73.1% | inhibition at 10 µM [5]: 49%

O=c1[nH]cc(F)c(=O)[nH]1 [FLUOROURACIL]
inhibition at 10 µM [2]: 70.6% | inhibition at 10 µM [3]: 70.4% | inhibition at 10 µM [4]: 68.3%

CC(C)=CCC[C@]1(C)[C@@H](CC=C(C)C)CC2(CC=C(C)C)C(=O)[C@@]3(CC=C(C)C)O[C@]2(O)[C@]1(C(=O)C(C)C)C3=O (some centres not stated)
inhibition at 10 µM [5]: 14%

C=C(C)[C@@H]1C[C@@]23C[C@@H](CC=C(C)C)C(C)(C)[C@@](CC=C(C)C)(C(=O)C(C(=O)c4ccccc4)=C2O1)C3=O
inhibition at 10 µM [2]: -0.2% | inhibition at 10 µM [3]: -29.7% | inhibition at 10 µM [4]: 6.64% | viability at 10 µM [1]: 73.1%

CC(C)=CC[C@H]1CC(C)=C2OC(C)(C)[C@@H]3CC[C@@]1(C)[C@]23C(=O)C(C)C
inhibition at 10 µM [5]: 15.9%

COC(=O)c1cc(OC)c2c(c1-c1c(CO)cc(OC)c3c1OCO3)OCO2 [BICYCLOL]
inhibition at 10 µM [5]: 19.5%

CC(C)=CC[C@H]1C[C@@]2(C)C(=O)[C@](C(=O)c3ccccc3)(C(=O)C3=C2O[C@H](C(C)(C)O)C3)[C@]1(C)CCCC(C)C
viability at 10 µM [1]: 83%

CC(C)=CCC[C@]1(C)[C@@H](CC=C(C)C)CC2(C)C(=O)[C@@]3(CC=C(C)C)O[C@]2(O)[C@]1(C(=O)C(C)C)C3=O (some centres not stated)
inhibition at 10 µM [5]: 25.8%

CC(C)=CC[C@H]1C[C@@]2(C)C(=O)[C@](C(=O)C(C)C)(C(=O)C3=C2O[C@@H](C(C)(C)O)C3)[C@]1(C)CCCC(C)C
inhibition at 10 µM [5]: 23.3%

CC(C)=CCC1=C2OCC[C@@]23C[C@H](CC=C(C)C)C(C)(C)[C@@](C(=O)c2ccccc2)(C1=O)C3=O
inhibition at 10 µM [2]: -1.32% | inhibition at 10 µM [3]: 14.4% | inhibition at 10 µM [4]: 1.46%

CC(C)=CC[C@H]1C[C@@]2(CC=C(C)C)C(=O)[C@](C(=O)c3ccccc3)(C(=O)C3=C2O[C@@H](C(C)(C)O)C3)[C@]1(C)CCCC(C)C
inhibition at 10 µM [5]: 10.3%

CC(C)=CCC1=C2O[C@@H](C(C)(C)O)CC[C@]3(C)[C@@H](CC=C(C)C)C[C@](C)(C1=O)C(=O)[C@]23C(=O)C(C)C
inhibition at 10 µM [2]: 19.4% | inhibition at 10 µM [3]: -37.1% | inhibition at 10 µM [4]: 0.36% | inhibition at 10 µM [5]: 6.1%
